Assay outcomes (PubChem)
Hits are enriched below; roughly 2.3% of the tested compounds scored in any of these assays.
Insulin prom up: MIN6 insulin promoter up-regulation. MIN6 insulin promoter-GFP reporter, high-content imaging; active compounds read high. z-score at 5 µM. 190,000 tested, 0.3% active;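 active = z-score above 3 at 5 µM with at least 500 cells counted in the well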
ABCB1 block: inhibitors of human ABCB1 transporter, ABCG2 counter-screen; P08183; CCRF-Adr cells, JC-1 efflux, flow cytometry; inhibition, % at 6.6 µM; 190,000 tested, 0.067% active; AID 1326; in the data active = inhibition above about 40%;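 note: higher value means more JC-1 retained so stronger ABCB1 efflux block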
Autophagy mod: autophagy modulation, high-content screen; MEF GFP-LC3 puncta imaging; test concentration mostly 10 µM; calls only at 10 µM (by protocol); 190,000 tested, 0.98% active;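 active = percentage of spot-positive cells more than 3 SD above its plate mean, without a fluorescence outlier flag or 80% toxicity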
ABCG2 block: inhibitors of human ABCG2 transporter, ABCB1 counter-screen; IgMXP3 cells, JC-1 efflux, flow cytometry; inhibition, % at 6.6 µM; 190,000 tested, 0.1% active; AID 1325;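 active = inhibition above 80%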
Target sequence (Q9UNQ0 whole entry, looked up): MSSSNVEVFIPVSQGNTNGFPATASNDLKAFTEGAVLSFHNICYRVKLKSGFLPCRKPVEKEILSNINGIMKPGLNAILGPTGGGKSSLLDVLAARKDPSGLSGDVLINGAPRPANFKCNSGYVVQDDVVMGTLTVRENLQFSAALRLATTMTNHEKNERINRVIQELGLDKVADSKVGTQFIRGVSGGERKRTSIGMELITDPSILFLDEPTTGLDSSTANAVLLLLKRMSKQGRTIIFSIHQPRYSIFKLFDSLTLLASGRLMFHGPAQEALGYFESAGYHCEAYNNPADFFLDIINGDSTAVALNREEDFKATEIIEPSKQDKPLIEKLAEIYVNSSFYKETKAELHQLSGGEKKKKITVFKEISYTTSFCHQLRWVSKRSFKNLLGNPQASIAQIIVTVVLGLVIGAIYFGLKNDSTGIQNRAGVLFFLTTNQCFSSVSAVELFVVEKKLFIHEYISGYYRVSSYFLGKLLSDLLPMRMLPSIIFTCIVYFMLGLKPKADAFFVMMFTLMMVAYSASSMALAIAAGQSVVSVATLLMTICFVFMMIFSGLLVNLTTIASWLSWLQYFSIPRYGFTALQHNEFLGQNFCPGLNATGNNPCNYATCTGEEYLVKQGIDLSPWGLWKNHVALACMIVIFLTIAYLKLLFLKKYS
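material = IgMXP3 (ABCG2) plus far-red-tagged CCRF-Adr (ABCB1) cells | amount = 3 million cells/mL, equal mix of both lines | also added = JC-1 transporter substrate | dosing = one concentration, 6.6 µM final | schedule = 10 min at 25 °C | measured by = flow cytometric JC-1 green MFI at 530 nm | read-out basis = percent efflux inhibition, scaled nicardipine 100% to DMSO 0%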
ROMK primary: modulates human ROMK potassium channel activity | P48048 | Tet-inducible ROMK, thallium flux fluorescence; actives lie on both sides | 130,000 tested, 2% active | B-score at 10 µM | AID 1918;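 active = signal ratio slope over the read window, or its plate-corrected B-score, at least 3 SD from the plate mean, either direction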;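 note: B-score of the F/F0 ratio slope over 7 to 12 s after thallium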
SDO1 yeast rescue: sdo1-depleted yeast growth rescue. 140,000 tested, 0.21% active. S. cerevisiae sdo1-depleted JHY4D growth rescue, OD600 30 h; active compounds read high; pdr5 snq2 efflux-pump mutant strain. z-score at 10 µM;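 active = z-score above 3 at both the 24 hr and the 30 hr optical density reads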
SDO1 rescue DR: SDO1-depleted yeast growth rescue confirmation; shares compounds with SDO1 yeast rescue; S. cerevisiae JHY4D (SDO1-depleted) growth rescue, OD600, 30 h; active compounds read high; efflux-deficient strain, SNQ2 and PDR5 mutated; OD recovery (concentration not given with the values); 440 tested, 44% active; AID 949;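 active = yeast growth recovered at 30 hours, either rising with dose fitted slope above 0.001 or with average optical density gain above 0.07, some results past the limit were not filed as active; inactive = growth falling with dose or no effect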
Hits are given with their value; . = inactive; / = not tested or not shown; + = active, no number.

SMILES	Insulin prom up	ABCB1 block	Autophagy mod	ABCG2 block	ROMK primary	SDO1 yeast rescue	SDO1 rescue DR
Cc1cc(-c2ccccc2)n2nc(C)c(C#N)c2n1	.	.	.	.	.	12.3	.
COc1ccc(Br)cc1C(=O)Nc1cccc(-c2nnc(-c3ccco3)o2)c1	/	/	.	/	/	/	/
CCC12CN(C(=O)c3ccc(C)cc3)CC(CC)(CN(C(=O)c3ccc(C)cc3)C1)C2=O	.	.	.	.	.	.	/
COc1ccc(NC(=O)CSc2nnc(NC(=O)c3ccc(S(=O)(=O)N4CCOCC4)cc3)s2)cc1	.	.	.	.	.	.	/
CCS(=O)(=O)Nc1ccc(-c2nnc(SCC(=O)c3ccc(NC(C)=O)c(OC)c3)o2)cc1	.	.	.	.	/	.	.
COc1ccc(CCN2C(=O)c3cccc4cccc(c34)C2=O)cc1OC	.	.	.	.	.	.	0.0943
N#Cc1c(C(F)(F)F)cc(-c2ccccc2)nc1SCC(=O)Nc1sc2c(c1C#N)CCC2	.	.	+	.	/	.	0.0934
Cc1nc(S(=O)(=O)N2CCOCC2)c(C#N)c(C)c1Cl	/	.	.	.	.	3.8	0.087
Cn1c(=O)c2c(nc(N3CCCC3)n2CC(O)CO)n(C)c1=O (stereo not drawn)	.	.	.	.	/	.	0.097
CCN(C(=O)CSc1nnnn1-c1cc(C)ccc1OC)C1CCS(=O)(=O)C1 (stereo not drawn)	.	.	.	.	/	.	/
CSc1ccc(-c2nc(CSCC(=O)N3CCOCC3)c(C)o2)cc1	.	.	.	.	/	.	/
Cc1ccnc(NC(=O)c2sc3ccccc3c2Cl)c1	.	.	.	.	.	3.91	0.128
CCCCOC(=O)Nc1ccc(S(=O)(=O)Nn2cnnc2)cc1	.	.	.	.	.	3.74	0.115
Cc1ccc(C(=O)NC2CC3CCC(C2)N3Cc2ccco2)cc1 (stereo not drawn)	/	.	.	.	/	.	/
CN1CCN(C(=S)Nc2ccc(S(N)(=O)=O)cc2)CC1	.	.	.	.	.	/	/
CCOC(=O)c1sc(NC(=O)CSc2nnnn2-c2ccc(C)c(C)c2)nc1C	.	.	.	.	.	.	0.1
O=C(CCc1nc(-c2ccccc2F)no1)NC1CCCCC1	.	.	.	.	/	.	/
Cc1ccc(CNC(=O)CCCc2ccccc2)cc1	.	.	.	.	/	/	/
Cc1ccc(-c2ccc(C(=O)O)[nH]2)cc1	.	.	.	.	.	.	/
CC(C)CCn1nnnc1C(c1ccc(F)cc1)N1CCC(C(N)=O)CC1 (stereo not drawn)	.	.	.	.	/	3.5	.
COCCCN1CCN(C2Cc3ccccc3Sc3ccc(Cl)cc32)CC1 (stereo not drawn)	/	.	.	.	.	.	/
Cc1ccc(-n2[nH]c(C)c(C=Nc3cc(C)ccn3)c2=O)cc1	.	.	.	.	.	9.4	0.07
Cc1ccc2[nH]cc(C(=O)CN3CCN(C)CC3)c2c1	.	.	.	.	/	.	/
CCOC(=O)c1sc2nc3c(SCCC(=O)O)cc(C(=O)c4cc(OC)ccc4O)cn3c(=O)c2c1C	.	.	.	.	.	/	/
O=C(/C(=C(\[O-])c1ccccc1)[n+]1ccc2ccccc2c1)c1ccccc1	.	.	.	.	.	7.91	.
SMILES	Insulin prom up	ABCB1 block	Autophagy mod	ABCG2 block	ROMK primary	SDO1 yeast rescue	SDO1 rescue DR
CN1CCN(CC(=O)Nc2ccc(OCc3ccccc3)cc2)CC1	/	.	.	.	.	4.38	.
CCN(CC)CCOc1ccc(Br)cc1	.	.	.	.	/	.	/
CCOC(=O)C(O)(NC(=O)c1cccnc1)C(F)(F)F (stereo not drawn)	.	.	.	.	/	8.05	0.0927
COc1ccc2c(CC(=O)Nc3ncc(C)s3)coc2c1	.	.	.	.	.	/	/
COc1ccc(-c2c(C)sc(NC(=O)c3ccnn3C)c2C#N)cc1	.	.	.	.	.	.	0.0848
Cc1ccc2cc(C#N)c(SCC(=O)Nc3ccc4sc(C)nc4c3)nc2c1	.	.	.	.	/	.	0.104
Cc1csc(SCC(=O)NC(=O)NC2CCCC2)n1	.	.	.	.	.	/	/
CCOC(=O)/C(C#N)=C\C=C1C=CN(C)C=C1	.	.	.	.	/	.	/
CC(=O)Nc1ccc(SCC(=O)N(CCC#N)c2cc(C)cc(C)c2)cc1	/	.	.	.	.	3.9	0.084
Cc1nn(C)c(C)c1S(=O)(=O)N1CCCC(C(=O)NC2CCCCCC2)C1 (stereo not drawn)	.	.	.	.	/	.	0.083
CCCc1nc2ccccc2c(=O)n1-c1ccc(C(=O)OCC)cc1	.	.	.	.	.	/	/
COC(=O)COc1ccc2occ(C(C)=O)c2c1	.	.	.	.	.	3.6	0.11
CCOC(=O)Cc1csc(NC(=S)NC(=O)c2cc(OC)c(OC)c(OC)c2)n1	.	/	/	/	/	/	/
O=C(CSc1ncn[nH]1)Nc1nc(-c2ccccc2)ns1	.	.	.	.	/	.	.
CC(CN1C(C)CCCC1C)OC(=O)c1ccccc1Cl (stereo not drawn)	.	.	.	.	.	/	/
Cc1cccnc1NC(=O)C12CCC(C)(C(=O)O1)C2(C)C (stereo not drawn)	/	.	.	.	/	.	/
CN(C)c1ccnc(NCc2ccccc2)c1C#N	.	.	.	.	/	.	/
Cc1nc(Nc2ccc(S(N)(=O)=O)cc2)oc1C	.	.	.	.	.	6.49	.
CC(C(=O)Nc1cccnc1)N1C(=O)c2ccccc2C1=O (stereo not drawn)	.	.	.	.	.	4.06	0.0876
Cc1c(NC(=O)c2cccc(-c3cc4ccccc4oc3=O)c2)cccc1-c1nc2ncccc2o1	.	.	.	.	/	.	/
Nc1ccc(-n2nncc2-c2ccc(Cl)cc2)cc1	.	.	.	.	.	12.7	.
Cc1cc(N2CCOCC2)nc(SCC(=O)c2ccccc2)n1	.	.	.	.	/	.	0.085
CC(C)C1(C(C)C)OC(=O)c2ccccc21	.	.	.	.	.	3	.
Cc1c(NS(=O)(=O)c2ccc(NCCN3CCOCC3)c([N+](=O)[O-])c2)c(=O)n(-c2ccccc2)n1C	.	.	.	.	.	/	/
Cc1nc([N+](=O)[O-])c(Br)n1Cc1ccc(Cl)c(Cl)c1	.	.	.	.	.	/	/
SMILES	Insulin prom up	ABCB1 block	Autophagy mod	ABCG2 block	ROMK primary	SDO1 yeast rescue	SDO1 rescue DR
C=CCc1cc(/C=N/NC(=O)CSc2nnc(CCCc3ccc(OC)cc3)o2)cc(OC)c1O	.	.	.	.	.	.	0.0875
COCC(=O)Nc1sc2c(c1C(=O)OC)CCCC2	.	.	.	.	.	.	/
Cc1cnc(C(=O)OCC(=O)c2cc(C)n(C)c2C)cn1	.	.	.	.	.	/	/
O=C(/C=C/c1ccco1)Nc1scc(-c2ccccc2)c1C(=O)O	.	/	/	/	/	/	/
CC(C)c1ccc(NC(=O)C2CCCN(S(=O)(=O)c3cnc[nH]3)C2)cc1 (stereo not drawn)	.	.	.	.	/	.	.
CN(C)S(=O)(=O)c1ccc(Cl)c(NC(=O)CSc2nc3ccccc3c(=O)n2CCCN2CCOCC2)c1	.	.	.	.	/	.	/
